Active and inactive are the calls of the source. The calls are words filed in the database; no cut-off is given here.
Tests used:
MRC5 = test: Cytotoxicity against human MRC5 cells assessed as reduction in cell viability after 72 hrs by MTT assay; type: cell-based; settings: MRC5, 72 h
HeLa = test: Cytotoxicity against human HeLa cells assessed as reduction in cell viability after 72 hrs by MTT assay; type: functional, cell-based
MDA-MB-231 = test: Cytotoxicity against human MDA-MB-231 cells assessed as reduction in cell viability after 72 hrs by MTT assay; type: functional, cell-based; settings: MDA-MB-231, 72 h
MCF7 = test: Cytotoxicity against human MCF7 cells assessed as reduction in cell viability after 72 hrs by MTT assay; type: functional, cell-based; settings: MCF7, 72 h
Raji = test: Cytotoxicity against human Raji cells assessed as reduction in cell viability after 72 hrs by MTT assay; type: functional, cell-based
Jurkat = test: Cytotoxicity against human Jurkat cells assessed as reduction in cell viability after 72 hrs by MTT assay; type: functional, cell-based
HL-60 = test: Cytotoxicity against human HL60 cells assessed as reduction in cell viability after 72 hrs by MTT assay; type: functional, cell-based; settings: HL-60, 72 h
K562 [1] = test: Cytotoxicity against human K562 cells assessed as reduction in cell viability after 72 hrs by MTT assay; type: functional, cell-based; settings: K562, 72 h
A549 = test: Cytotoxicity against human A549 cells assessed as reduction in cell viability after 72 hrs by MTT assay; type: functional, cell-based; settings: A549, 72 h
K562 [2] = test: Cell cycle arrest in human K562 cells assessed as accumulation at sub G1 phase at IC50 after 72 hrs by propidium iodide staining based flow cytometry (reference value: 1.48%); type: functional
K562 [3] = test: Cell cycle arrest in human K562 cells assessed as accumulation at G0/G1 phase at IC50 after 72 hrs by propidium iodide staining based flow cytometry (reference value: 38.48%); type: functional
K562 [4] = test: Cell cycle arrest in human K562 cells assessed as accumulation at S phase at IC50 after 72 hrs by propidium iodide staining based flow cytometry (reference value: 41.03%); type: functional
K562 [5] = test: Cell cycle arrest in human K562 cells assessed as accumulation at G2/M phase at IC50 after 72 hrs by propidium iodide staining based flow cytometry (reference value: 19.01%); type: functional
K562 [6] = test: Induction of apoptosis in human K562 cells assessed as specific apoptosis by Annexin V-FITC/propidium iodide staining based flow cytometry; type: functional; parameters: concentration or dose not given beside the values
K562 [7] = test: Induction of apoptosis in human K562 cells assessed as specific necrosis by Annexin V-FITC/propidium iodide staining based flow cytometry; type: functional; parameters: concentration or dose not given beside the values
K562 [8] = test: Induction of apoptosis in human K562 cells assessed as decrease in Bcl-2 expression level by Western blot analysis; type: functional, cell-based
Method in brief: (§1)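 Western blot of treated K562 cells for Bcl-2, Bax, activated caspase 3 and cleaved PARP (85 kDa fragment). Blots developed by ECL, with band expression quantified by densitometry against an untreated control sample.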

K562 [9] = test: Induction of apoptosis in human K562 cells assessed as increase in Bax expression level by Western blot analysis; type: functional, cell-based; method in brief: as §1
K562 [10] = test: Cell cycle arrest in human K562 cells assessed as total cell levels at G0/G1 phase at IC50 after 72 hrs by propidium iodide staining based flow cytometry (reference value: 39.97%); type: functional
K562 [11] = test: Cell cycle arrest in human K562 cells assessed as total cell levels at S phase at IC50 after 72 hrs by propidium iodide staining based flow cytometry (reference value: 36.49%); type: functional
K562 [12] = test: Cell cycle arrest in human K562 cells assessed as total cell levels at G2/M phase at IC50 after 72 hrs by propidium iodide staining based flow cytometry (reference value: 14.31%); type: functional
K562 [13] = test: Cell cycle arrest in human K562 cells assessed as total cell levels at M4 phase at IC50 after 72 hrs by propidium iodide staining based flow cytometry (reference value: 0.50%); type: functional
K562 [14] = test: Induction of apoptosis in human K562 cells assessed as gated necrotic cells by Annexin V-FITC/propidium iodide staining based flow cytometry (reference value: 0.24%); type: functional
K562 [15] = test: Induction of apoptosis in human K562 cells assessed as gated late apoptotic cells by Annexin V-FITC/propidium iodide staining based flow cytometry (reference value: 0.88%); type: functional
K562 [16] = test: Induction of apoptosis in human K562 cells assessed as gated viable cells by Annexin V-FITC/propidium iodide staining based flow cytometry (reference value: 95.78%); type: functional
K562 [17] = test: Induction of apoptosis in human K562 cells assessed as gated early apoptotic cells by Annexin V-FITC/propidium iodide staining based flow cytometry (reference value: 3.18%); type: functional
K562 [18] = test: Induction of apoptosis in human K562 cells assessed as total necrotic cells by Annexin V-FITC/propidium iodide staining based flow cytometry (reference value: 0.23%); type: functional
K562 [19] = test: Induction of apoptosis in human K562 cells assessed as total late apoptotic cells by Annexin V-FITC/propidium iodide staining based flow cytometry (reference value: 0.77%); type: functional
K562 [20] = test: Induction of apoptosis in human K562 cells assessed as total viable cells by Annexin V-FITC/propidium iodide staining based flow cytometry (reference value: 92.45%); type: functional
K562 [21] = test: Induction of apoptosis in human K562 cells assessed as total early apoptotic cells by Annexin V-FITC/propidium iodide staining based flow cytometry (reference value: 3.07%); type: functional

| SMILES | IC50 (MRC5) [µM] | IC50 (HeLa) [µM] | IC50 (MDA-MB-231) [µM] | IC50 (MCF7) [µM] | IC50 (Raji) [µM] | IC50 (Jurkat) [µM] | IC50 (HL-60) [µM] | IC50 (K562 [1]) [µM] | IC50 (A549) [µM] | Activity (K562 [2]) [%] | Activity (K562 [3]) [%] | Activity (K562 [4]) [%] | Activity (K562 [5]) [%] | Activity (K562 [6]) [%] | Activity (K562 [7]) [%] | Activity (K562 [8]) | Activity (K562 [9]) | Activity (K562 [10]) [%] | Activity (K562 [11]) [%] | Activity (K562 [12]) [%] | also measured |
| --- | --- | --- | --- | --- | --- | --- | --- | --- | --- | --- | --- | --- | --- | --- | --- | --- | --- | --- | --- | --- | --- |
| O=C1C=C[C@@]2(C[C@H](O)[C@@H](c3ccccc3)O2)O1 | > 100 | 2.12 | > 100 | 3.57 | 5.97 | 0.34 | 1.02 | 0.54 | 21.3 | 1.26 | 39.26 | 35.2 | 24.28 | 11.74 | 4.8 | inactive | Active | 29.6 | 26.52 | 18.07 | Activity (K562 [13]): 0.94%; Activity (K562 [14]): 8.59%; Activity (K562 [15]): 11.28%; Activity (K562 [16]): 76.16%; Activity (K562 [17]): 3.97%; Activity (K562 [18]): 2.81%; Activity (K562 [19]): 3.69%; Activity (K562 [20]): 24.92%; Activity (K562 [21]): 1.3% |
| COc1ccc(/C=C/C(=O)O[C@H]2C[C@@]3(C=CC(=O)O3)O[C@@H]2c2ccccc2)cc1 | > 100 | 3.64 | > 100 | 2.22 | 99.8 | 21.1 | 6.37 | 1.11 | 23.1 | 1.57 | 30.72 | 42.64 | 25.07 | 15.35 | 3.15 | inactive | Active | 26.37 | 36.83 | 22.36 | Activity (K562 [13]): 1.35%; Activity (K562 [14]): 0.96%; Activity (K562 [15]): 4.41%; Activity (K562 [16]): 80.32%; Activity (K562 [17]): 14.31%; Activity (K562 [18]): 0.78%; Activity (K562 [19]): 3.58%; Activity (K562 [20]): 65.19%; Activity (K562 [21]): 11.61% |
| O=C1C=C[C@@]2(C[C@H](O)[C@H](c3ccccc3)O2)O1 | > 100 | 4.61 | > 100 | 1.97 | 2.69 | 0.96 | 0.19 | 0.54 | 31.4 | 1.1 | 28.98 | 52.34 | 17.58 | 10.05 | 0.67 | Active | Active | 15.11 | 50.77 | 13.99 | Activity (K562 [13]): 0.87%; Activity (K562 [14]): 4.62%; Activity (K562 [15]): 7.48%; Activity (K562 [16]): 81.75%; Activity (K562 [17]): 6.15%; Activity (K562 [18]): 1.15%; Activity (K562 [19]): 1.86%; Activity (K562 [20]): 20.34%; Activity (K562 [21]): 1.53% |
| COc1ccc(/C=C/C(=O)O[C@H]2C[C@]3(C=CC(=O)O3)O[C@@H]2c2ccccc2)cc1 | > 100 | 3.34 | > 100 | 3.14 | 89.7 | 58.1 | 8.67 | 2.12 | 33.6 | 3.39 | 21.08 | 41.08 | 34.45 | 37.78 | 3.86 | inactive | Active | 16.74 | 32.71 | 27.1 | Activity (K562 [13]): 2.67%; Activity (K562 [14]): 0.27%; Activity (K562 [15]): 2.92%; Activity (K562 [16]): 59.39%; Activity (K562 [17]): 37.43%; Activity (K562 [18]): 0.2%; Activity (K562 [19]): 2.17%; Activity (K562 [20]): 44.16%; Activity (K562 [21]): 27.83% |
